For data set [1], the system named is spermatogenesis in mice. Conditions: oral, low levels; cited from earlier work.
In a further data set the target is T1, RARβ (Homo sapiens, UniProt P10826).
T1 sequence (P10826 1-455): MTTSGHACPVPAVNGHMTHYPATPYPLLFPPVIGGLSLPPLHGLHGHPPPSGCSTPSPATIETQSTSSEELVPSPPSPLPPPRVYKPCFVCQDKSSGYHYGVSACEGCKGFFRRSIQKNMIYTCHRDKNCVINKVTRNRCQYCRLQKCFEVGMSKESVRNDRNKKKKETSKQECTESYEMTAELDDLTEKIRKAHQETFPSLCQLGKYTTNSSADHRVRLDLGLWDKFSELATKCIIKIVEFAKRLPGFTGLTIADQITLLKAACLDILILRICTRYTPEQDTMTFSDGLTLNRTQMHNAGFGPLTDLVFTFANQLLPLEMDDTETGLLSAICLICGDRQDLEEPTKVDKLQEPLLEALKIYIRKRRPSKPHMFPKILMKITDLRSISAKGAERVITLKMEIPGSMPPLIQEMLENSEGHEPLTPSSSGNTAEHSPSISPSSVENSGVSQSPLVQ
The experiment in a line: Transactivation competition assay. The format is cell-based. The following applies: HeLa cells, 10^−7M ATRA, increasing concentrations of retinoid, 24 hours. An outline of the steps: (§1)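 HeLa cells were cotransfected with receptor/CAT reporter constructs plus a constant β-galactosidase plasmid as internal control. Cells were incubated with submaximal ATRA (10–7 M) plus increasing concentrations of test compound, and CAT expression was measured after 24 h. Dilution medium without retinoid served as vehicle control and ATRA as positive control.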

The target of another data set is T2, RARγ (Homo sapiens, UniProt P13631).
T2 sequence (P13631 1-454): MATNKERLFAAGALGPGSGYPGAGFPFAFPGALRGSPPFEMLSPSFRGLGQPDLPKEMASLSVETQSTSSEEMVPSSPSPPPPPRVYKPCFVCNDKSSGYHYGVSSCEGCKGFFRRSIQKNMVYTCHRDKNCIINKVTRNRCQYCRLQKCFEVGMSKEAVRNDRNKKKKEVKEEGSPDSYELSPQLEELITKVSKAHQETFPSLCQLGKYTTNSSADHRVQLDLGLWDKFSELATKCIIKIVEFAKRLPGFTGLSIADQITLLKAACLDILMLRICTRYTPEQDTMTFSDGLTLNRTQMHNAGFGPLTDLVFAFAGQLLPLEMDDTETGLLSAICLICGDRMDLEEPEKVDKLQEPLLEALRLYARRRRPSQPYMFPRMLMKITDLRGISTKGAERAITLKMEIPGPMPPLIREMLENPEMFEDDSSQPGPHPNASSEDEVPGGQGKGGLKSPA
The experiment in a line: Transactivation competition assay. The format is cell-based. Conditions: HeLa cells, 10^−7M ATRA, increasing concentrations of retinoid, 24 hours. An outline of the steps: as §1

Data set [2] relates to spermatogenesis in mice. The experiment in a line: Oral administration, effect on spermatogenesis in mice. The format is in vivo, CD1 mice. Conditions: for Morphology of caudal epididymides: oral 10 mg/kg for 7 days; for Morphology of caudal epididymides / Epididymal sperm motility: 1-month post-treatment; for Testicular weight compared with control: oral 2 and 10 mg/kg for 7 days, mean±SD of five mice; for Effect on spermatogenesis (testis morphology): oral 2.0 and 10 mg/kg for 7 days, one-month after dosing; for Epididymal sperm motility: oral, 7 days. In a few lines: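 Male CD1 mice received test compound by oral gavage daily at 2 or 10 mg/kg for 7 days; controls got vehicle alone for 7 days. Body weight was monitored throughout. One month post-treatment, testes were collected and weighed (mean ± SD, five mice per regimen; […] Student's t-test vs age-matched controls). Testes and epididymides were sectioned for histology with tubule staging.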

The test system of data set [3] is spermatogenesis in mice. The experiment in a line: IV and IP administration, effect on spermatogenesis in mice. The format is in vivo, CD1 mice. An outline of the steps:
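Male CD1 mice dosed daily with test compound at 10 mg/kg by IV (for 3, 6 or 7 days; n = 2 for 6 and 7 days) or IP (7 days), against vehicle-only controls. Testes taken […] were sectioned and examined histologically for spermatid alignment and release in tubules. Reversibility was assessed by testis histology 4 weeks post-treatment.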

Data set [4] relates to RARs. Conditions: concomitantly transfected RARs; cited from earlier work.
The test system of data set [5] is RARs. The experiment in a line: Transactivation assay. The format is cell-based. The following applies: concomitantly transfected RARs.

Molecules are shown by their SMILES. Read-outs that look alike come from different tables or passages of the source.

For the compound `CC1(C)CC=C(c2ccccc2)c2cc(/C=C/c3ccc(C(=O)O)cc3)ccc21` [compound 1], in the data set on spermatogenesis in mice [1], the “Effect on spermatogenesis in mice” value is listed as “inhibited spermatogenesis” and the Side-effects in mice result is “without any observable side-effects”.
With `Cc1ccc(C2=CCC(C)(C)c3ccc(C(=O)Nc4ccc(C(=O)O)cc4)cc32)cc1` [compound 2], the “Competition of ATRA-induced CAT expression, RARβ” value on RARβ was “minimal activity”. The “Competition of ATRA-induced CAT expression, RARγ” value at RARγ was “minimal activity”. In the data set on spermatogenesis in mice [2], the “Morphology of caudal epididymides” value is reported as “appeared normal”, the “Testicular weight compared with control” value is “No significant differences”, the “Effect on spermatogenesis (testis morphology)” value is on record as “no effect on spermatogenesis” and the Epididymal sperm motility result was “normal motility”. Besides, the “Effect on spermatid alignment and sperm release” value with spermatogenesis in mice [3] (IV 10 mg/kg for 6 and 7 days, one-day post-treatment) is given as “Acute disruptive effects”. The “Effect on spermatogenesis 4-weeks post-treatment (reversibility)” value in the data set with spermatogenesis in mice [3] (IV, 4-weeks post-treatment) is given as “No effect on spermatogenesis”. Further, the “Induction of RARE-CAT reporter expression by compound alone” value with RARs [4] is “did not, by themselves, induce reporter expression”.
On to `CC1(C)CC=C(c2cnc3ccccc3c2)c2cc(C(=O)Nc3ccc(C(=O)O)cc3)ccc21` [compound 3], for which the “Competition of ATRA-induced CAT expression, RARβ” value at RARβ is “minimal activity”. The “Competition of ATRA-induced CAT expression, RARγ” value on RARγ was “minimal activity”. Besides, in the data set with RARs [5], the “Induction of RARE-CAT reporter expression by compound alone” value is given as “did not, by themselves, induce reporter expression”. Further, in the data set on spermatogenesis in mice [2], the “Morphology of caudal epididymides” value is reported as “appeared normal”, the “Testicular weight compared with control” value is recorded as “No significant differences”, the “Effect on spermatogenesis (testis morphology)” value is on record as “no effect on spermatogenesis” and the Epididymal sperm motility result is on record as “normal motility”.

(Values after paper PMC3770188 (ACS medicinal chemistry letters, 2013).)
